Calls of active or inactive are those of the source. The calls are words filed in the database; no cut-off is given here.
Assays:
HepG2 [1] = assay: Induction of apoptosis in human HepG2 cells assessed as decrease in CDK expression level at cytotoxic IC100 measured after 24 hrs by Western blot method; assay type: functional; set-up: scale not given: the % may be the effect or the level left
SNU-475 [2] = assay: Induction of apoptosis in human SNU475 cells assessed as condensed nuclei at cytotoxic IC100 measured after 48 hrs by DAPI/Annexin-V-Fluos staining based fluorescent microscopic method; assay type: functional, cell-based
Method in brief: (§1)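 Cells on coverslips were treated after 24 h in culture and stained 48 h later with Annexin-V-Fluos plus DAPI nuclear stain. Cells were then examined by fluorescence microscopy for Annexin V-positive cells with condensed nuclei.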

SNU-475 [3] = assay: Increase in p21 protein expression in human SNU475 cells at cytotoxic IC100 measured after 24 hrs by Western blot method relative to control; assay type: functional
SNU-475 [4] = assay: Induction of apoptosis in human SNU475 cells assessed as decrease in CDK expression level at cytotoxic IC100 measured after 24 hrs by Western blot method; assay type: functional, cell-based
Mahlavu [5] = assay: Cytotoxicity against human Mahlavu cells assessed as growth inhibition after 72 hrs by SRB assay; assay type: functional, cell-based
Method in brief: (§2)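 Cells seeded at 2000–3000 per well and grown 24 h at 37C, then treated in triplicate with compounds dissolved in DMSO over a 40–0.3 range for 72 h. Cells were fixed with 10% TCA for 1 h, stained with 0.4% SRB in 1% acetic acid, washed with 1% acetic acid and air-dried. Bound dye was solubilized in 10 mM Tris base and read at 515 nm. % inhibition and IC50 were calculated against DMSO-only controls.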

HepG2 [6] = assay: Induction of apoptosis in human HepG2 cells assessed as accumulation at subG1 phase at cytotoxic IC100 measured after 72 hrs by propidium iodide staining based flow cytometry; assay type: functional, cell-based
Method in brief: (§3)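 After 24, 48 and 72 h, cells were fixed in ice-cold 70% ethanol for 3 h, stained with propidium iodide, and cell-cycle distribution was read on a MUSE Cell Analyzer.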

Huh-7 [7] = assay: Cytotoxicity against human HuH7 cells assessed as growth inhibition after 72 hrs by SRB assay; assay type: functional, cell-based; details: Huh-7, 72 h; method in brief: as §2
HepG2 [8] = assay: Growth inhibition of human HepG2 cells at cytotoxic IC100 measured every 10 mins for first 24 hrs and every 30 mins for remaining 48 hrs by RT-CES analysis; assay type: functional, cell-based
SNU-475 [9] = assay: Growth inhibition of human SNU475 cells at cytotoxic IC100 measured every 10 mins for first 24 hrs and every 30 mins for remaining 48 hrs by RT-CES analysis; assay type: functional, cell-based
HepG2 [10] = assay: Induction of apoptosis in human HepG2 cells assessed as PARP cleavage at cytotoxic IC100 measured after 24 hrs by Western blot method; assay type: functional, cell-based
HepG2 [11] = assay: Induction of apoptosis in human HepG2 cells assessed as decrease in cyclin B1 protein expression level at cytotoxic IC100 measured after 24 hrs by Western blot method; assay type: functional, cell-based
[12] = molecular target: G2/mitotic-specific cyclin-B1 (Homo sapiens) (UniProt P14635); assay: Inhibition of Cyclin B1 phosphorylation at Ser147 residue in human HepG2 cells at cytotoxic IC100 measured after 24 hrs by Western blot method; assay type: cell-based
[13] = molecular target: T1, Retinoblastoma-associated protein (Homo sapiens) (UniProt P06400); assay: Inhibition of retinoblastoma phosphorylation in human HepG2 cells at cytotoxic IC100 measured after 24 hrs by Western blot method; assay type: cell-based
T1 sequence (whole entry): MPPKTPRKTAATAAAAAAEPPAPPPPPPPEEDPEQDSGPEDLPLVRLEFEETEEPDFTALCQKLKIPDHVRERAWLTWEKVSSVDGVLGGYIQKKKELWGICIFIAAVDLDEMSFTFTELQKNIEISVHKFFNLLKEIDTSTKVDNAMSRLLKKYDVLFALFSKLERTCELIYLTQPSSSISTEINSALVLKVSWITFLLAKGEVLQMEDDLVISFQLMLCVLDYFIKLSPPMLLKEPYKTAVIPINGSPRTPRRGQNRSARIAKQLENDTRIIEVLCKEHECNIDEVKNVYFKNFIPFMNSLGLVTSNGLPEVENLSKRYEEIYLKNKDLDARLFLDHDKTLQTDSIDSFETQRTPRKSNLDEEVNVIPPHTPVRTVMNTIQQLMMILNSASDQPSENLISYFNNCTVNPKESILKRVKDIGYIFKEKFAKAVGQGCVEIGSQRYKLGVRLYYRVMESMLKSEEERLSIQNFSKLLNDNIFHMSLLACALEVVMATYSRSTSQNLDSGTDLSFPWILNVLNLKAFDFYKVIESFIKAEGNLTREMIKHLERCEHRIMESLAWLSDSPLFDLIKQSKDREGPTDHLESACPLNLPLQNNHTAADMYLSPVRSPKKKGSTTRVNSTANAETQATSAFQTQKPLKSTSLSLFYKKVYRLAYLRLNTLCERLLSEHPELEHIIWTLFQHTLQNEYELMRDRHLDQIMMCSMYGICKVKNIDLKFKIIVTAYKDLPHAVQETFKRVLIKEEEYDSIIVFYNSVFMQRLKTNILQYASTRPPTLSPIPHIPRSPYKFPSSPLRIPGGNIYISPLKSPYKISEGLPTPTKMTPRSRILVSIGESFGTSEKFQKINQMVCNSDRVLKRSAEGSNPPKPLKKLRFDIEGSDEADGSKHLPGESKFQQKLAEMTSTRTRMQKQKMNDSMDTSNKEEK

MCF-12A = assay: Cytotoxicity against human MCF12A cells assessed as growth inhibition after 72 hrs by SRB assay; assay type: cell-based; method in brief: as §2
SNU-475 [14] = assay: Induction of apoptosis in human SNU475 cells assessed as accumulation at G2/M phase at cytotoxic IC100 measured after 48 hrs by propidium iodide staining based flow cytometry; assay type: functional, cell-based; method in brief: as §3
Huh-7 [15] = assay: Growth inhibition of human HuH7 cells at cytotoxic IC100 measured every 10 mins for first 24 hrs and every 30 mins for remaining 48 hrs by RT-CES analysis; assay type: functional, cell-based
MCF7 = assay: Cytotoxicity against human MCF7 cells assessed as growth inhibition after 72 hrs by SRB assay; assay type: functional, cell-based; details: MCF7, 72 h; method in brief: as §2
HepG2 [16] = assay: Increase in p21 protein expression in human HepG2 cells at cytotoxic IC100 measured after 24 hrs by Western blot method relative to control; assay type: functional
HCT-116 = assay: Cytotoxicity against human HCT116 cells assessed as growth inhibition after 72 hrs by SRB assay; assay type: functional, cell-based; details: HCT-116, 72 h; method in brief: as §2
HepG2 [17] = assay: Induction of apoptosis in human HepG2 cells assessed as condensed nuclei at cytotoxic IC100 measured after 72 hrs by light microscopic method; assay type: functional, cell-based
[18] = molecular target: T1, Retinoblastoma-associated protein (Homo sapiens); assay: Inhibition of retinoblastoma phosphorylation in human SNU475 cells at cytotoxic IC100 measured after 24 hrs by Western blot method; assay type: cell-based
HepG2 [19] = assay: Cytotoxicity against human HepG2 cells assessed as growth inhibition after 72 hrs by SRB assay; assay type: functional, cell-based; details: HepG2, 72 h; method in brief: as §2
Homo sapiens = species: Homo sapiens; assay: Inhibition of tubulin polymerization (unknown origin)
SNU-475 [20] = assay: Induction of apoptosis in human SNU475 cells assessed as PARP cleavage at cytotoxic IC100 measured after 24 hrs by Western blot method; assay type: functional, cell-based
SNU-475 [21] = assay: Cytotoxicity against human SNU475 cells assessed as growth inhibition after 72 hrs by SRB assay; assay type: functional, cell-based; details: SNU-475, 72 h; method in brief: as §2
HepG2 [22] = assay: Induction of apoptosis in human HepG2 cells assessed as condensed nuclei at cytotoxic IC100 measured after 48 hrs by DAPI/Annexin-V-Fluos staining based fluorescent microscopic method; assay type: functional, cell-based; method in brief: as §1
HepG2 [23] = assay: Induction of apoptosis in human HepG2 cells assessed as accumulation at G2/M phase at cytotoxic IC100 measured after 48 hrs by propidium iodide staining based flow cytometry; assay type: functional, cell-based; method in brief: as §3
Mahlavu [24] = assay: Growth inhibition of human Mahlavu cells at cytotoxic IC100 measured every 10 mins for first 24 hrs and every 30 mins for remaining 48 hrs by RT-CES analysis; assay type: functional, cell-based
MRC5 = assay: Cytotoxicity against human MRC5 cells assessed as growth inhibition after 72 hrs by SRB assay; assay type: cell-based; details: Homo sapiens, MRC5, 72 h; read-out: IC50; method in brief: as §2
SNU-475 [25] = assay: Induction of apoptosis in human SNU475 cells assessed as accumulation at subG1 phase at cytotoxic IC100 measured after 72 hrs by propidium iodide staining based flow cytometry; assay type: functional, cell-based; method in brief: as §3
SNU-475 [26] = assay: Induction of apoptosis in human SNU475 cells assessed as condensed nuclei at cytotoxic IC100 measured after 72 hrs by light microscopic method; assay type: functional, cell-based

Chain of G2/mitotic-specific cyclin-B1 (Homo sapiens) (P14635 whole entry): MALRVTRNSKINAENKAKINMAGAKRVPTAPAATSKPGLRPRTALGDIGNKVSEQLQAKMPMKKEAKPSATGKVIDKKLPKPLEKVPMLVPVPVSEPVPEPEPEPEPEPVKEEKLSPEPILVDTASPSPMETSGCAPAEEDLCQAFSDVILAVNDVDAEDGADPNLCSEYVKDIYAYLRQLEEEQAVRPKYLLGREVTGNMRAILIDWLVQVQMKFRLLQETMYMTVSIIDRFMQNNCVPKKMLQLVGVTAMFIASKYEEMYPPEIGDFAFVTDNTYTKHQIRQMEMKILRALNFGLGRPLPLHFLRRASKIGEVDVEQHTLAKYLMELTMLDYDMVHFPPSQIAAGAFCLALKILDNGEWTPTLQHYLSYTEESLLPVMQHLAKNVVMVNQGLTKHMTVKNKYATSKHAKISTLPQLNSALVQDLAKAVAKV

| inhibition (Homo sapiens) | SMILES | Activity (SNU-475 [2]) | IC50 (Mahlavu [5]) [nM] | Activity (HepG2 [6]) | IC50 (Huh-7 [7]) [nM] | growth inhibition (GI) (HepG2 [8]) | growth inhibition (GI) (SNU-475 [9]) | Activity (HepG2 [10]) | IC50 (MCF-12A) [nM] | Activity (SNU-475 [14]) | growth inhibition (GI) (Huh-7 [15]) | IC50 (MCF7) [nM] | IC50 (HCT-116) [nM] | Activity (HepG2 [17]) | IC50 (HepG2 [19]) [µM] | Activity (SNU-475 [20]) | IC50 (SNU-475 [21]) [nM] | Activity (HepG2 [22]) | Activity (HepG2 [23]) | growth inhibition (GI) (Mahlavu [24]) | other results |
| --- | --- | --- | --- | --- | --- | --- | --- | --- | --- | --- | --- | --- | --- | --- | --- | --- | --- | --- | --- | --- | --- |
| inactive | COc1ccc(OC)c(C(=O)/C=C/c2cn(-c3ccccc3)nc2-c2cccnc2)c1 | Active | 2000 | Active | 1300 | Active | Active | Active | 2400 | Active | Active | 1500 | 1000 | Active | 3.4 | Active | 1900 | Active | Active | Active | Activity (HepG2 [1]): 50%; fold change (FC) (SNU-475 [3]): 2; Activity (SNU-475 [4]): Active; Activity (HepG2 [11]): Active; inhibition [12]: 50%; inhibition [13]: Active; fold change (FC) (HepG2 [16]): 5 - 6; inhibition [18]: Active; IC50 (MRC5): 2700 nM; Activity (SNU-475 [25]): Active; Activity (SNU-475 [26]): Active |
| inactive | COc1cc(OC)c(C(=O)/C=C/c2cn(-c3ccccc3)nc2-c2cccnc2)c(OC)c1 | Active | 1100 | Active | 500 | Active | Active | Active | 1200 | Active | Active | 1000 | 300 | Active | 1.4 | Active | 800 | Active | Active | Active | IC50 (MRC5): 1300 nM; Activity (SNU-475 [25]): Active; Activity (SNU-475 [26]): Active |
| inactive | COc1ccc(OC)c(C(=O)/C=C/c2cn(-c3ccccc3)nc2-c2ccncc2)c1 | Active | 1600 | Active | 1700 | Active | Active | Active | 3000 | Active | Active | 1400 | 900 | Active | 4.8 | Active | 2000 | Active | Active | Active | Activity (HepG2 [1]): 50%; fold change (FC) (SNU-475 [3]): 2; Activity (SNU-475 [4]): Active; Activity (HepG2 [11]): Active; inhibition [12]: 50%; inhibition [13]: Active; fold change (FC) (HepG2 [16]): 5 - 6; inhibition [18]: Active; IC50 (MRC5): 3100 nM; Activity (SNU-475 [25]): Active; Activity (SNU-475 [26]): Active |

Source: ChEMBL document CHEMBL4004857, “Synthesis and biological evaluation of novel pyrazolic chalcone derivatives as novel hepatocellular carcinoma therapeutics” (Eur J Med Chem, 2017)
